Active and inactive are the calls of the source. The calls are words filed in the database; no cut-off is given here.
What was measured:
[1] = Displacement of [125I]alpha-bungarotoxin from rat hippocampus membrane alpha7* nAChR pretreated for 5 mins followed by [125I]alpha-bungarotoxin addition after overnight incubation by gamma counter
How it was run: (§1)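 Competition binding using [3H]epibatidine for rat cortex α4β2* and human α3β4 from transfected cells, and [125I]α-bungarotoxin for rat hippocampus α7*. Kd from three saturation experiments and Ki from three competition experiments. Fitted by nonlinear least squares (LIGAND) with an F test.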

[2] = Displacement of [3H]epibatidine from rat cerebral cortex membrane alpha4beta2* nAChR pretreated for 5 mins followed by [3H]epibatidine addition after overnight incubation by beta counter; how it was run: as §1
[3] = target: T1, Neuronal acetylcholine receptor; alpha3/beta4 (Homo sapiens, UniProt P30926+P32297); experiment: Displacement of [3H]epibatidine from human alpha3beta4 nAChR expressed in HEK293 cells pretreated for 5 mins followed by [3H]epibatidine addition after overnight incubation by beta counter; type: cell-based; how it was run: as §1
[4] = species on record: Rattus norvegicus; experiment: Selectivity ratio of Ki for displacement of [125I]alpha-bungarotoxin from rat hippocampus membrane alpha7* nAChR to Ki for displacement of [3H]epibatidine from rat cerebral cortex membrane alpha4beta2* nAChR
How it was run: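 Ki for rat hippocampal α7* ([125I]α-bungarotoxin competition) divided by Ki for rat cortical α4β2* ([3H]epibatidine competition). Each Ki comes from three competition experiments analysed by nonlinear least squares.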

[5] = Selectivity ratio of Ki for displacement of [3H]epibatidine from human alpha3beta4 nAChR expressed in HEK293 cells to Ki for displacement of [3H]epibatidine from rat cerebral cortex membrane alpha4beta2* nAChR; type: cell-based
How it was run: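 [3H]-epibatidine competition binding on native rat cerebral cortex membranes (α4β2*) and on membranes of HEK cells transiently transfected with human α3β4. Kd and Ki came from three saturation and three competition experiments each, fitted by nonlinear least squares (LIGAND) with F test. The ratio is α3β4 Ki divided by α4β2 Ki.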

[6] = target: T2, Neuronal acetylcholine receptor; alpha4/beta2 (Homo sapiens, UniProt P17787+P43681); experiment: Partial agonist activity at human alpha4beta2 nAChR expressed in GH4CL cells by whole-cell patch clamp method; type: cell-based
How it was run: (§2)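 Human receptor transiently transfected into GH4C1 pituitary cells. Agonist concentrations applied in sequence. Peak currents normalized to the 1 mM ACh response on the same cell. Fitted to a Hill equation, I = Imax([C]^nH/(EC50^nH+[C]^nH)), to give EC50, Imax and Hill coefficient.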

[7] = target: T2, Neuronal acetylcholine receptor; alpha4/beta2; experiment: Antagonist activity at human alpha4beta2 nAChR expressed in GH4CL cells by whole-cell patch clamp method; type: cell-based
[8] = target: T1, Neuronal acetylcholine receptor; alpha3/beta4; experiment: Antagonist activity at human alpha3beta4 nAChR expressed in GH4CL cells by whole-cell patch clamp method; type: cell-based
[9] = target: T1, Neuronal acetylcholine receptor; alpha3/beta4; experiment: Partial agonist activity at human alpha3beta4 nAChR expressed in GH4CL cells by whole-cell patch clamp method; type: cell-based; how it was run: as §2
[10] = target: T2, Neuronal acetylcholine receptor; alpha4/beta2; experiment: Partial agonist activity at human alpha4beta2 nAChR expressed in GH4CL cells by whole-cell patch clamp method relative to acetylcholine; type: cell-based; how it was run: as §2
[11] = target: Neuronal acetylcholine receptor; alpha4/beta2 (Rattus norvegicus, UniProt P09483+P12390); experiment: Displacement of [3H](-)cytisine from rat whole brain alpha4beta2 nAChR
Sequence of Neuronal acetylcholine receptor; alpha4/beta2 (Rattus norvegicus, UniProt P09483+P12390) (P09483 whole entry): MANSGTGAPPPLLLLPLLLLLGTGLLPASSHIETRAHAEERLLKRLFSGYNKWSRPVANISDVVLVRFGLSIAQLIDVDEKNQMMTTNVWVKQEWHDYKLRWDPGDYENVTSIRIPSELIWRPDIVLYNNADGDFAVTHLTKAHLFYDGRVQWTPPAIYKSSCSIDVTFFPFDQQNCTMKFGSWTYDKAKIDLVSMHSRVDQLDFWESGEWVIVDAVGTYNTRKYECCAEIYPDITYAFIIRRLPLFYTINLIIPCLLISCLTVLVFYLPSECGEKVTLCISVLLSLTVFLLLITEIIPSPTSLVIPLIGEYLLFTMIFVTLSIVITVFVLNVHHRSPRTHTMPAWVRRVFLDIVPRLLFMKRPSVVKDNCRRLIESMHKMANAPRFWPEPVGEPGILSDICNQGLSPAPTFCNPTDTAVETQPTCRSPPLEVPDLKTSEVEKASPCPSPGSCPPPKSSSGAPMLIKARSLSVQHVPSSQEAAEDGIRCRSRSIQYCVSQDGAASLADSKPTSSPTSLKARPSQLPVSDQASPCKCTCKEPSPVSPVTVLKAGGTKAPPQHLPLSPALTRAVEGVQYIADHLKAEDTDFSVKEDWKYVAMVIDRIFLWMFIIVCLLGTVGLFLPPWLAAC
Sequence of Neuronal acetylcholine receptor; alpha4/beta2 (Rattus norvegicus, UniProt P09483+P12390) (P12390 whole entry): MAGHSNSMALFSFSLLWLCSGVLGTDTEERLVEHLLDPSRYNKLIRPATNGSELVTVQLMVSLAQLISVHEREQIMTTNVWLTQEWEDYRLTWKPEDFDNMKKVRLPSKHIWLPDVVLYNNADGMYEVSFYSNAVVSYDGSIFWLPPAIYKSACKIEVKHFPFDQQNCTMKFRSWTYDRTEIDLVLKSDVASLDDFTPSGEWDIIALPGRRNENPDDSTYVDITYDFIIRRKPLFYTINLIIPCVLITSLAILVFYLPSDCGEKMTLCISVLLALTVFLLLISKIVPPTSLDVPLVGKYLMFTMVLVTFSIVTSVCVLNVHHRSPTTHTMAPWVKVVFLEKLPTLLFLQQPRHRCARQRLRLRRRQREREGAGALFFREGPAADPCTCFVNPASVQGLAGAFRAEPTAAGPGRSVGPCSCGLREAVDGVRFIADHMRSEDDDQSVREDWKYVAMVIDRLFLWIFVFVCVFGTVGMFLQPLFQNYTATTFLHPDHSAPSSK

T1 sequence (P30926 whole entry): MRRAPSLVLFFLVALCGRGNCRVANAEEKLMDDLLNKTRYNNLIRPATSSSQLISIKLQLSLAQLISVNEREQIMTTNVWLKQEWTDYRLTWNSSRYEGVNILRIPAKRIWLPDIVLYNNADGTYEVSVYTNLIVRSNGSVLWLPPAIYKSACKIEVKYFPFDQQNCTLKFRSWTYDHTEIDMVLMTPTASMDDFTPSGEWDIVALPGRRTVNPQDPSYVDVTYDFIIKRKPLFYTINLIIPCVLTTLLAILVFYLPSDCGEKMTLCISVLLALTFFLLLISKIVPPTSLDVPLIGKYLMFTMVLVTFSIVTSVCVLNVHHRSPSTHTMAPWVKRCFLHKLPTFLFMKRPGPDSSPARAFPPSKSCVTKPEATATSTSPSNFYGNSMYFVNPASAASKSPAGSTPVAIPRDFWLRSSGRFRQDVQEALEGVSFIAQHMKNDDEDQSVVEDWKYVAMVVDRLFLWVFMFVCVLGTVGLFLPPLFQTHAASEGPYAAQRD
T1 sequence (P32297 whole entry): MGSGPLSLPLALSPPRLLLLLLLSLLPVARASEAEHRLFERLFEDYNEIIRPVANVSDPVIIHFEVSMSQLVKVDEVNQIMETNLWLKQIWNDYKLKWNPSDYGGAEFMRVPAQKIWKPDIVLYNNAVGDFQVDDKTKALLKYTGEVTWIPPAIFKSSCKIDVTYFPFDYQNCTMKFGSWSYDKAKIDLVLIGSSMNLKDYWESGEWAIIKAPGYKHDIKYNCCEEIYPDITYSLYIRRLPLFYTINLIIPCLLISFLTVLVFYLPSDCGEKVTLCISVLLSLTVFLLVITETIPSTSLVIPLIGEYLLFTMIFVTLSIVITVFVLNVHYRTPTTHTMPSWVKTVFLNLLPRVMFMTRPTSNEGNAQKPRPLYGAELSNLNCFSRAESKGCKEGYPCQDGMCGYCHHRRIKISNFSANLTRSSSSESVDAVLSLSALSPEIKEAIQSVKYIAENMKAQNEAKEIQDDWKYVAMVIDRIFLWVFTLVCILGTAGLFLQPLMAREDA
T2 sequence (P17787 whole entry): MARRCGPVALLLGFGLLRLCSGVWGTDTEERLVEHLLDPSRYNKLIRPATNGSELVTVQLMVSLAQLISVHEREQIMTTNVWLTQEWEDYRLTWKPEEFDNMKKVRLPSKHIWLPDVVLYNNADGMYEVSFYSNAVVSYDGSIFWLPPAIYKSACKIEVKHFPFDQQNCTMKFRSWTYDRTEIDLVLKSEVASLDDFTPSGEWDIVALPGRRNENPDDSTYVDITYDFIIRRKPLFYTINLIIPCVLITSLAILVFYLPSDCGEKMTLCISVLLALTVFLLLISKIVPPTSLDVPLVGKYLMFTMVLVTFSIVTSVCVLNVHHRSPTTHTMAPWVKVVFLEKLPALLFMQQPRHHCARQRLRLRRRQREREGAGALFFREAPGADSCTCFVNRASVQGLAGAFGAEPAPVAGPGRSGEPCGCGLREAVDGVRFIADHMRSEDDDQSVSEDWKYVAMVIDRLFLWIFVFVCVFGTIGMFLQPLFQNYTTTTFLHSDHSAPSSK
T2 sequence (P43681 whole entry): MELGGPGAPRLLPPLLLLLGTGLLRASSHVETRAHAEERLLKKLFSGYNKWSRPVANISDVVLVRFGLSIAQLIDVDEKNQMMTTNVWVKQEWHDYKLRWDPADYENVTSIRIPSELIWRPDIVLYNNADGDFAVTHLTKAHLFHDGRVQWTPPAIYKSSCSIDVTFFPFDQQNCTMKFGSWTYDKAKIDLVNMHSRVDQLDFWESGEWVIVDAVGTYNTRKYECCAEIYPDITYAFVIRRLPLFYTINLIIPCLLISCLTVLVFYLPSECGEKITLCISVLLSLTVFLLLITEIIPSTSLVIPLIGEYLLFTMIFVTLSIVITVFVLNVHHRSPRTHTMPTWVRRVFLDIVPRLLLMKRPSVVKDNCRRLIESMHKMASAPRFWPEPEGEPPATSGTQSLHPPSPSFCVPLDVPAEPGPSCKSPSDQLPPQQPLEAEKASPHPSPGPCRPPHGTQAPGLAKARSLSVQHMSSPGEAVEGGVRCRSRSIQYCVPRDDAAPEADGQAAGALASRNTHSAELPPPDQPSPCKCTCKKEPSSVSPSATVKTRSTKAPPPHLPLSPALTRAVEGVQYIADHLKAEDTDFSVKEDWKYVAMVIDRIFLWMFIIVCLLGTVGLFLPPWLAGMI

Structure (SMILES) | Ki [1] [µM] | Ki [2] [µM] | Ki [3] [µM] | Ratio Ki [4] | Ratio Ki [5] | further results
CN1CCC[C@H]1[C@H]1COc2ccccc2O1 | 14.6 | 0.47 | 8.2 |  |  | 
C[C@@H](Oc1cccc(O)c1)[C@@H]1CCCN1C | 0.057 | 0.011 |  | 5 | 23 | 
CN1CCC[C@H]1[C@@H]1COc2ccccc2O1 | 21 | 0.26 | 1.2 | 81 | 5 | Activity [6]: inactive; IC50 [7]: 5.36 to 5.4 µM; IC50 [8]: 2.78 to 2.8 µM; Activity [9]: inactive
CN1CCC[C@H]1[C@H]1COc2ncccc2O1 | > 10 | 30.4 | 22 |  |  | 
CN1CCC[C@H]1[C@@H]1COc2cccnc2O1 | 24 | 43 |  |  |  | 
CN1CCC[C@H]1[C@@H]1COc2ncccc2O1 | 89 | 0.41 | 16.2 | 215 | 39 | EC50 [6]: 10.1 µM; %max [10]: 24.2%
CN1CCC[C@H]1c1cc2ccccc2o1 |  |  |  |  |  | Ki [11]: 0.16 µM
CN1CCC[C@H]1[C@H]1COc2cccnc2O1 | 12 | 30 |  |  |  | 
COc1ccc(O)cc1OC[C@@H]1CCCN1C | 1.15 | 0.019 |  | 60 | 14 | 
CN1CCC[C@H]1[C@H]1COc2ccncc2O1 |  | 3.6 | 8.9 |  |  | 
CN1CCC[C@H]1[C@@H]1COc2ccncc2O1 |  | 1.64 | 5.8 |  |  | 
CN1CCC[C@H]1[C@H]1COc2ccc(O)cc2O1 | 0.43 | 0.012 | 0.31 | 36 | 26 | 
